APP 5'UTR act = APP 5'UTR luciferase reporter activation; SH-SY5Y APP 5'UTR luciferase reporter, luminescence; zero percent = DMSO vehicle wells; activation, % at 2 µM; 190,000 tested, 1% active; AID 1276;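 active = activation above a set limit, based on mean plus 3 SD of controls, cut at about 140% in these data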
STAT1 inh = inhibitors of IFN-gamma induced STAT1 signaling | NIH 3T3 STAT1-luciferase reporter, luminescence | inhibition, % at 5.5 µM | 200,000 tested, 0.35% active | AID 920;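 active = inhibition above a set limit, the mean inhibition across all tested compounds plus 3 SD, cut at about 34% in these data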;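 also: 0% = IFN-gamma with DMSO and 100% = IFN-gamma with 300 µM nifuroxazide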
NF-kB neuron act = compounds increasing NF-kB expression in human neuronal cells | NF-kB reporter expression; stronger effect = higher value | fold change at 12.5 µM | 190,000 tested, 1.6% active; in the data active = fold change above about 3.3
STAT3 blocker = inhibitors of IL-6 induced STAT3 signaling; U3A cells, IL-6 STAT3-luciferase reporter, luminescence; host cell line lacks STAT1; inhibition, % at 5.5 µM; 190,000 tested, 0.89% active;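 active = inhibition above the mean inhibition across all screened compounds plus 3 SD, cut at about 44% in these data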;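 also: 0% = DMSO only wells and 100% = 100 µM nifuroxazide control wells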
STAT1 act = increases IFN-gamma driven STAT1 reporter signal | NIH 3T3 STAT1-luciferase reporter, luminescence; 100% = IFN-gamma alone, no compound | activation (% of control), % at 5.5 µM | 200,000 tested, 2.6% active | AID 932;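 active = activation above the screen-wide mean activation plus 3 SD, cut at about 130% in these data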;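 also: raw ratio to IFN-gamma control signal so 100% means no change and 0% no light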
STAT3 activator = activators of IL-6 induced STAT3 signaling. U3A cells, IL-6 STAT3-luciferase reporter, luminescence; 100% = signal with IL-6 EC80 alone. activation (% of control), % at 5.6 µM. 190,000 tested, 0.91% active;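 active = activation above the screen-wide mean of compound activation plus 3 SD, cut at about 130% in these data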;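 also: 0% = background luminescence of wells with medium and substrate only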
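Test system: STAT3-luciferase reporter U3A cells; Detection: reporter luminescence signal; Times: 1 h compound pre-exposure, 6 h IL-6 stimulation, 37 °C; Benchmarks: IL-6-only high control; Also added: IL-6 stimulus at 33 ng/mL final.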
* marks the source's active call; other numbers are inactive results; / = not tested or not shown. Hits are enriched below; roughly 4.9% of the tested compounds scored in any of these assays.

SMILES | APP 5'UTR act | STAT1 inh | NF-kB neuron act | STAT3 blocker | STAT1 act | STAT3 activator
Cc1ccccc1C(=O)Nn1cnc2ccccc2c1=O | 15.5 | -28.1 | 1.34 | -22.0 | 123.1 | 125.3
O=C(NCC1CCCO1)c1cc(-c2ccccc2)on1 (configuration not stated) | 32.8 | -43.0 | 7.79* | -6.5 | 139.7* | 107.8
COc1ccc(-c2cc(CS(=O)(=O)c3ccccc3)on2)cc1 | 117.4 | -45.6 | 3.01 | 11.3 | 142.4* | 98.0
CCN(CC)C(=O)c1cc(-c2ccc(Br)cc2)on1 | 73.9 | -51.7 | 3.34* | 12.1 | 146.8* | 90.3
COC(=O)c1ccc(CSc2nc3ccc(C)cc3[nH]2)o1 | / | 0.5 | 1.32 | -4.9 | 99.5 | 102.7
CCS(=O)(=O)N1Cc2ccccc2CC1C(=O)Nc1nc2c(C)cccc2s1 (configuration not stated) | 11.1 | -4.4 | 0.95 | -4.1 | 103.9 | 105.6
CC1CCCN(c2ccc(C(=O)NCc3ccccc3)cn2)C1 (configuration not stated) | -11.4 | -40.3 | 2.01 | 1.8 | 136.9* | 100.4
O=C1/C(=C/c2ccco2)CCc2ccccc21 | 164.5* | -5.9 | 2.89 | -0.1 | 105.2 | 104.3
C=CCN1C(=O)c2cccc3c(N4CCCCC4)ccc(c23)C1=O | 27.7 | -29.8 | 1.6 | 7.8 | 125.9 | 95.3
CCCCn1c(SCC(=O)Nc2cc(C(F)(F)F)cc(C(F)(F)F)c2)nnc1C(CC)N(C)C (configuration not stated) | 4.4 | 0.1 | 1.18 | -6.6 | 102.1 | 103.2
COCCCn1cnc2oc3nc4ccccc4nc3c2c1=O | 166.5* | -45.3 | 2.32 | 11.5 | 141.1* | 93.5
Cc1cc(C)c2cc(CN(Cc3ccco3)C(=S)NCC3CCCO3)c(=O)[nH]c2c1 (configuration not stated) | -0.6 | -1.7 | 0.96 | 5.2 | 99.6 | 98.4
COC(=O)c1c(-c2ccc(F)cc2)csc1NC(=O)c1ccco1 | 34.9 | -57.5 | 1.37 | 0.7 | 145.6* | 100.4
CSc1ncccc1C(=O)OCC(=O)NCc1ccc2c(c1)OCO2 | -15.2 | -5.2 | 1.11 | 4.4 | 103.4 | 98.0
CCc1ccc(NC(=S)NC(=O)CC(C)C)cc1 | 60.9 | -32.3 | 2.19 | -12.8 | 128.9* | 113.2
CCC1(c2ccc(F)cc2)NC(=O)N(CC(=O)Nc2cc(S(=O)(=O)N(C)C)ccc2Cl)C1=O (configuration not stated) | -4.7 | 14.1 | 0.77 | 0.6 | 86.0 | 100.6
CN(C)S(=O)(=O)c1cc(NC(=O)[C@H](Cc2ccccc2)N2C(=O)c3ccccc3C2=O)ccc1Cl | 3.8 | -7.9 | 1.06 | -6.6 | 106.9 | 106.6
Fc1ccc(NC(=S)NC23CN4CN(CN(C4)C2)C3)cc1 | 6.5 | -7.2 | 1.08 | -0.4 | 106.5 | 102.6
Cc1nn(C)c(Cl)c1C(=O)NCC(=O)Nc1ccc(C(C)C)cc1 | 10.2 | -0.7 | 0.87 | 1.8 | 100.0 | 100.5
COc1ccc(C(=O)Nc2cc(C(F)(F)F)ccc2Cl)cc1OC | -6.3 | -5.5 | 0.85 | 22.7 | 105.0 | 89.9
CCc1ccc(NC2=NCC(c3ccccc3)S2)cc1 (configuration not stated) | 30.4 | -32.1 | 3.22 | -5.7 | 129.5* | 111.9
CC1=NN(c2ccccc2)C(=O)/C1=C\c1c(C)[nH]n(-c2ccccc2)c1=O | -9.2 | -0.6 | 0.86 | -48.7 | 100.5 | 143.9*
CCOC(=O)CCCCC(=O)c1[nH]c(=O)[nH]c1CSc1nnc2c3cc(Br)ccc3n(C)c2n1 | 4.1 | -6.8 | 0.98 | -35.8 | 104.4 | 133.6*
Cc1cccc(C(=O)O/N=C(\N)c2cccc([N+](=O)[O-])c2)c1 | 95.1 | -32.9 | 2.91 | 3.0 | 129.6* | 107.3
COc1ccc(NC2=C(Cl)C(=O)N(CCc3ccccc3)C2=O)c(OC)c1 | 25.9 | 0.8 | 1.66 | -1.3 | 99.3 | 99.2
CC1=C(C(=O)Nc2ccccc2)C(c2coc3ccccc3c2=O)C2=C(CCCC2=O)N1 (configuration not stated) | 32.8 | -6.5 | 0.86 | -22.1 | 105.8 | 122.4
COc1cc(N(C)C)c([N+](=O)[O-])cc1C(=O)N1CCOCC1 | 6.6 | 1.6 | 1.02 | 4.6 | 97.0 | 99.9
O=S(=O)(C/C(=C/CO)S(=O)(=O)c1ccccc1)c1ccccc1 | -79.9 | -174.6 | 0.93 | 47.7* | 260.0* | 61.6
Cc1cc(SCCOc2ccccc2)nc(N)n1 | 3.4 | -32.0 | 2.54 | 1.4 | 129.2* | 102.8
CCOc1cc(S(=O)(=O)NCc2cccs2)ccc1Cl | -1.8 | 3.8 | 1.19 | 6.9 | 96.5 | 97.8

Screening results deposited in PubChem by several laboratories.
